Source: ChEMBL document CHEMBL3407394, “Synthesis and in vitro anticancer activity evaluation of novel bioreversible phosphate inositol derivatives” (Eur J Med Chem, 2015)

Tests used:
A549 [1] = assay: Cytotoxicity against human A549 cells assessed as growth inhibition at 10 ug/ml after 72 hrs by MTT assay; type: functional; details: A549, 72 h, read-out: GI
Outline: (§1)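 Single-concentration screen in A549, HeLa or MDA-MB-231 cells cultured in DMEM, 10% FBS, 1% penicillin/streptomycin. About 1000 cells/well were preincubated 12 h, and compound diluted in DMEM to the final well concentration (0.5% DMSO) for 72 h at 37 °C, 5% CO2. Readout was MTT 4 h, DMSO-solubilized formazan, OD570, with inhibition relative to DMSO vehicle. Cisplatin in 1% NaCl (pH 7) served as positive control.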

HeLa [2] = assay: Cytotoxicity against human HeLa cells assessed as growth inhibition at 10 ug/ml after 72 hrs by MTT assay; type: functional; details: read-out: GI; outline: as §1
MDA-MB-231 [3] = assay: Cytotoxicity against human MDA-MB-231 cells assessed as growth inhibition at 10 ug/ml after 72 hrs by MTT assay; type: functional; details: MDA-MB-231, 72 h, read-out: GI; outline: as §1
[4] = Cytotoxicity against human MCF10A cells assessed as growth inhibition at 10 ug/ml after 72 hrs by MTT assay; type: cell-based, MCF-10A; details: read-out: GI
Outline: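 MCF10A cells in DMEM/F12 plus 5% horse serum, about 1000 per well, were incubated 12 h, then treated at one final well concentration diluted in DMEM (0.5% DMSO) for 72 h, 37 °C, 5% CO2. Viability was by MTT: 4 h in fresh medium, formazan dissolved in DMSO, absorbance at 570 nm, normalized to vehicle controls. Cisplatin in 1% NaCl, pH 7, was the positive control.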

A549 [5] = assay: Cytotoxicity against human A549 cells assessed as growth inhibition after 72 hrs by MTT assay; type: functional, cell-based; details: A549, 72 h
Outline: (§2)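 A549, HeLa and MDA-MB-231 cells were grown in DMEM with 10% FBS and 1% penicillin/streptomycin. About 1000 cells/well were seeded and left 12 h, then exposed to a dilution series in DMSO (final 0.5% DMSO) for 72 h at 37 °C, 5% CO2. MTT in fresh medium was added for 4 h, formazan dissolved in DMSO, and OD570 read. Viability was normalized to vehicle, and IC50 taken by linear regression of concentration-response curves.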

HeLa [6] = assay: Cytotoxicity against human HeLa cells assessed as growth inhibition after 72 hrs by MTT assay; type: functional, cell-based; outline: as §2
MDA-MB-231 [7] = assay: Cytotoxicity against human MDA-MB-231 cells assessed as growth inhibition after 72 hrs by MTT assay; type: functional, cell-based; details: MDA-MB-231, 72 h; outline: as §2
[8] = Cytotoxicity against human MCF10A cells assessed as growth inhibition after 72 hrs by MTT assay; type: cell-based; details: MCF-10A
Outline: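 MCF10A non-cancerous cells were maintained in DMEM/F12 with 5% horse serum. About 1000 cells/well were seeded and attached for 12 h, then dosed over a dilution series (DMSO vehicle, final 0.5%) for 72 h at 37 °C, 5% CO2. MTT in fresh medium ran 4 h, formazan was dissolved in DMSO and OD570 measured. Viability was relative to vehicle-treated cells, and IC50 came from linear regression of concentration-response curves.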

SMILES | inhibition of growth at 10 µg/mL (A549 [1]) [%] | inhibition of growth at 10 µg/mL (HeLa [2]) [%] | inhibition of growth at 10 µg/mL (MDA-MB-231 [3]) [%] | inhibition at 72 h, 10 ug/ml [4] [%] | IC50 (A549 [5]) [µM] | IC50 (HeLa [6]) [µM] | IC50 (MDA-MB-231 [7]) [µM] | IC50 [8] [µM]
CC(=O)Oc1ccc(COP(=O)(OCc2ccc(OC(C)=O)cc2)OC2C3OC4OC(C3OCc3ccccc3)C(OCc3ccccc3)C2O4)cc1 (stereo not given) | 88.9 | 100 | 95.8 | 20.1 | 6.75 | 1.26 | 2.77 | 45.4
CC(=O)Oc1ccc(COP(=O)(OCc2ccc(OC(C)=O)cc2)OC2C3OC4OC(C3OCc3ccccc3)C(O[Si](C)(C)C(C)(C)C)C2O4)cc1 (stereo not given) | 100 | 100 | 84.3 | 100 | 9.51 | 1.35 | 2.35 | 38.1
CC(=O)Oc1ccc(COP(=O)(OCc2ccc(OC(C)=O)cc2)OC2C(OCc3ccccc3)C3OCOC(C3OCc3ccccc3)C2OCc2ccccc2)cc1 (stereo not given) | 75.4 | 98.1 | 12.4 | 48.9 | 8.15 | 1.52 | 1.58 | 18.9
CC(=O)Oc1ccc(COP(=O)(OCc2ccc(OC(C)=O)cc2)OC2C(OCc3ccccc3)C3OC(C)OC(C3OCc3ccccc3)C2OCc2ccccc2)cc1 (stereo not given) | 96.6 | 100 | 9.5 | 98.1 | 11.4 | 2.79 | 2.85 | 8.19
CC(=O)Oc1ccc(COP(=O)(OCc2ccc(OC(C)=O)cc2)O[C@H]2[C@@H]3OC(C)(C)O[C@H]3[C@H](OP(=O)(OCc3ccc(OC(C)=O)cc3)OCc3ccc(OC(C)=O)cc3)[C@H]3OC(C)(C)O[C@H]32)cc1 | 90.1 | 100 | 91.8 | -10.7 | 2.34 | 0.62 | 0.83 | 25.1
CC(=O)Oc1ccc(COP(=O)(OCc2ccc(OC(C)=O)cc2)O[C@@H]2[C@@H](OCc3ccccc3)[C@H](OCc3ccccc3)[C@@H](OCc3ccccc3)[C@H](OCc3ccccc3)[C@@H]2OP(=O)(OCc2ccc(OC(C)=O)cc2)OCc2ccc(OC(C)=O)cc2)cc1 | 14.9 | 15.8 | -17.2 | 42.3 | – | – | – | –
CC(=O)Oc1ccc(COP(=O)(OCc2ccc(OC(C)=O)cc2)OC2C3OC4OC(C3OCc3ccccc3)C(OP(=O)(OCc3ccc(OC(C)=O)cc3)OCc3ccc(OC(C)=O)cc3)C2O4)cc1 (stereo not given) | 98.5 | 100 | 99.7 | 38.8 | 1.37 | 0.76 | 1.53 | > 50
CC(=O)Oc1ccc(COP(=O)(OCc2ccc(OC(C)=O)cc2)OC2C3OCOC(C3OCc3ccccc3)C(OCc3ccccc3)C2OP(=O)(OCc2ccc(OC(C)=O)cc2)OCc2ccc(OC(C)=O)cc2)cc1 (stereo not given) | 92.1 | 100 | 86.8 | 90.4 | 2.01 | 0.62 | 0.43 | 0.85
CC(=O)Oc1ccc(COP(=O)(OCc2ccc(OC(C)=O)cc2)OC2C3OCOC2C(OCc2ccccc2)C(OP(=O)(OCc2ccc(OC(C)=O)cc2)OCc2ccc(OC(C)=O)cc2)C3OCc2ccccc2)cc1 (stereo not given) | 43.7 | 100 | 99.4 | 48 | 5.55 | 0.95 | 2.37 | 23.2
C#CCO[C@@H]1[C@@H](OCc2ccccc2)[C@H](OP(=O)(OCc2ccc(OC(C)=O)cc2)OCc2ccc(OC(C)=O)cc2)[C@H](OCc2ccccc2)[C@H](OP(=O)(OCc2ccc(OC(C)=O)cc2)OCc2ccc(OC(C)=O)cc2)[C@H]1OCc1ccccc1 | 9.9 | 100 | 8.7 | 38.6 | – | – | – | –
CC(=O)Oc1ccc(COP(=O)(OCc2ccc(OC(C)=O)cc2)O[C@@H]2[C@@H](OCc3ccccc3)[C@H](OP(=O)(OCc3ccc(OC(C)=O)cc3)OCc3ccc(OC(C)=O)cc3)[C@H](OCc3ccccc3)[C@H](OCc3ccccc3)[C@H]2OCc2ccccc2)cc1 | 27.1 | 27.2 | 88.4 | 10.5 | 26.7 | 12.2 | 28.6 | > 40
CC(=O)Oc1ccc(COP(=O)(OCc2ccc(OC(C)=O)cc2)OC2C3OC4OC2C(OP(=O)(OCc2ccc(OC(C)=O)cc2)OCc2ccc(OC(C)=O)cc2)C(O4)C3OP(=O)(OCc2ccc(OC(C)=O)cc2)OCc2ccc(OC(C)=O)cc2)cc1 (stereo not given) | 85.8 | 94.2 | 92.4 | -2.9 | 7.09 | 1.41 | 1.89 | > 20
CC(=O)Oc1ccc(COP(=O)(OCc2ccc(OC(C)=O)cc2)O[C@H]2[C@H](OCc3ccccc3)[C@@H](OP(=O)(OCc3ccc(OC(C)=O)cc3)OCc3ccc(OC(C)=O)cc3)[C@H](OCc3ccccc3)[C@@H](OP(=O)(OCc3ccc(OC(C)=O)cc3)OCc3ccc(OC(C)=O)cc3)[C@H]2OCc2ccccc2)cc1 | 12.8 | 69.3 | -22.3 | 34.9 | – | – | – | –
CC(=O)Oc1ccc(COP(=O)(OCc2ccc(OC(C)=O)cc2)OC2C3OCOC2C(OP(=O)(OCc2ccc(OC(C)=O)cc2)OCc2ccc(OC(C)=O)cc2)C(OP(=O)(OCc2ccc(OC(C)=O)cc2)OCc2ccc(OC(C)=O)cc2)C3OCc2ccccc2)cc1 (stereo not given) | 94 | 94.3 | 94.4 | 2.5 | 4.27 | 1.08 | 1.68 | > 20
CC(=O)Oc1ccc(COP(=O)(OCc2ccc(OC(C)=O)cc2)O[C@H]2[C@H](OCc3ccccc3)[C@@H](OCc3ccccc3)[C@@H](OP(=O)(OCc3ccc(OC(C)=O)cc3)OCc3ccc(OC(C)=O)cc3)[C@@H](OP(=O)(OCc3ccc(OC(C)=O)cc3)OCc3ccc(OC(C)=O)cc3)[C@@H]2OCc2ccccc2)cc1 | -1.2 | -6.2 | -2.1 | 15.6 | – | – | – | –
CC(=O)Oc1ccc(COP(=O)(OCc2ccc(OC(C)=O)cc2)O[C@@H]2[C@@H](OCc3ccccc3)[C@@H](OCc3ccccc3)[C@@H](OP(=O)(OCc3ccc(OC(C)=O)cc3)OCc3ccc(OC(C)=O)cc3)[C@H](OP(=O)(OCc3ccc(OC(C)=O)cc3)OCc3ccc(OC(C)=O)cc3)[C@H]2OCc2ccccc2)cc1 | 7.8 | 80 | 21.3 | 9.2 | – | – | – | –
CC(=O)Oc1ccc(COP(=O)(OCc2ccc(OC(C)=O)cc2)O[C@@H]2[C@H](OCc3ccccc3)[C@H](OCc3ccccc3)[C@@H](OP(=O)(OCc3ccc(OC(C)=O)cc3)OCc3ccc(OC(C)=O)cc3)[C@H](OP(=O)(OCc3ccc(OC(C)=O)cc3)OCc3ccc(OC(C)=O)cc3)[C@H]2OCc2ccccc2)cc1 | 6.4 | 84.5 | 11 | 37.4 | – | – | – | –
CC(=O)Oc1ccc(COP(=O)(OCc2ccc(OC(C)=O)cc2)O[C@H]2[C@H](OP(=O)(OCc3ccc(OC(C)=O)cc3)OCc3ccc(OC(C)=O)cc3)[C@@H](OCc3ccccc3)[C@H](OCc3ccccc3)[C@H](OCc3ccccc3)[C@@H]2OP(=O)(OCc2ccc(OC(C)=O)cc2)OCc2ccc(OC(C)=O)cc2)cc1 | 4.7 | 49.5 | 19.2 | 45.1 | – | – | – | –
CC(=O)Oc1ccc(COP(=O)(OCc2ccc(OC(C)=O)cc2)O[C@@H]2[C@@H](OCc3ccccc3)[C@H](OCc3ccccc3)[C@@H](OP(=O)(OCc3ccc(OC(C)=O)cc3)OCc3ccc(OC(C)=O)cc3)[C@@H](OP(=O)(OCc3ccc(OC(C)=O)cc3)OCc3ccc(OC(C)=O)cc3)[C@H]2OCc2ccccc2)cc1 | 9.1 | -1.2 | -11 | 5.1 | – | – | – | –
